# Experimental data taken from PMC12780499 (Zoological Research, 2025).
# Where a name gives a salt, the structure may show the parent alone. Where a SMILES comes first, the peptide text is derived from it. [ ]: non-standard residue; d: D form. AEEA = NCCOCCOCC(=O)O
# What was measured:
# MRSA = assay: Agar spotting assay; type: cell-based, methicillin-resistant Staphylococcus aureus; conditions: bacterial spotting assay, Fig. 4B
# MRSA biofilm [1] = assay: Biofilm formation inhibition, crystal violet; type: cell-based, methicillin-resistant Staphylococcus aureus; conditions: TRPY 32 μmol/L, 24 h
# How it was run: (§1)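 Biofilms formed with test compound present (inhibition) or pre-formed then treated (eradication). Stained with 0.1% crystal violet; biofilm quantified by absorbance at 600 nm against untreated control.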
# MRSA biofilm [2] = assay: Eradication of preformed biofilm, crystal violet; type: cell-based, methicillin-resistant Staphylococcus aureus; conditions: TRPY 8 µmol/L, 24 h on 24 h biofilm
# How it was run: as §1
# K. pneumoniae 9409 = assay: Bacterial aggregation; type: cell-based, Klebsiella pneumoniae; conditions: 10 to 80 μmol/L, 4 h 37°C, PBS
# MRSA 33564 [3] = assay: MRSA peritoneal infection model; type: in vivo, mouse (female CD-1); conditions: 10 mg/kg i.p.
# How it was run: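 Female CD-1 mice (8–10 weeks) were challenged intraperitoneally with MRSA (1×10^8 CFU/mL). At 2 h post-infection they received 10 mg/kg test compound or PBS vehicle intraperitoneally (n=6 per group). Liver and kidneys were collected at 24 h post-infection and fixed in formalin. H&E-stained sections were compared with those from healthy, infected and vehicle-treated mice.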
# [4] = tested on: K. pneumoniae (strain 9409); assay: Time-kill kinetics; type: cell-based, Klebsiella pneumoniae; conditions: TRPY 2 μmol/L; 1×10^7 CFU/mL, RPMI 1640 + 10% FBS, 37°C
# How it was run: (§2)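 Bacteria adjusted to 1×10^7 CFU/mL in RPMI 1640 with 10% FBS. Incubated at 37°C, 200 rpm. Sampled every 30 min from 0 to 360 min, serially diluted in saline, plated on Mueller-Hinton agar, counted after 24 h at 37°C. Plotted as log₁₀ CFU/mL versus time.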
# MRSA persister cells = assay: Anti-persister activity; type: cell-based, methicillin-resistant Staphylococcus aureus; conditions: 8 μmol/L, 1 h 37°C; persisters from vancomycin 50× MIC 6 h
# How it was run: (§3)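 Exponential-phase cultures treated 6 h with 50× MIC colistin (K. pneumoniae) or vancomycin (MRSA). Survivors pelleted (4 000 r/min, 10 min, 4°C), washed twice in PBS and resuspended in Mueller-Hinton broth at about 1×10^7 CFU/mL. […] Serially diluted, plated on Mueller-Hinton agar, CFU counted.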
# In vivo pharmacokinetics = assay: In vivo pharmacokinetics; parameters: species or system mouse (female CD-1)
# How it was run: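 Plasma concentrations of test compound measured by HPLC over 8 h after dosing.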
# [5] = tested on: RAW264.7 (murine macrophages); assay: Cytotoxicity, CCK-8; type: cell-based; conditions: nearly all concentrations (2.5-80 μmol/L), 24 h
# MRSA (strain 33564) [6] = assay: Salt sensitivity assay; type: cell-based, methicillin-resistant Staphylococcus aureus
# How it was run: (§4)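 MICs determined in RPMI-1640 with 150 mM FeCl₃, CaCl₂, KCl, NaCl or MgCl₂ added; unsupplemented RPMI 1640 as control. Read after 18–24 h at 37°C. Three independent experiments, mean±SEM.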
# K. pneumoniae biofilm [7] = assay: Biofilm formation inhibition, crystal violet; type: cell-based, Klebsiella pneumoniae; conditions: TRPY 32 μmol/L, 24 h
# How it was run: as §1
# MRSA strain 33564 = assay: Membrane permeabilization, PI uptake; type: cell-based, methicillin-resistant Staphylococcus aureus; conditions: 0-32 μM, PI 10 μg/mL, 37°C 30 min
# K. pneumoniae = assay: Agar spotting assay; type: cell-based, Klebsiella pneumoniae; conditions: bacterial spotting assay, Fig. 4B
# [8] = tested on: HaCaT (human keratinocytes); assay: Cytotoxicity, CCK-8; type: cell-based; conditions: nearly all concentrations (2.5-80 μmol/L), 24 h
# [9] = tested on: K. pneumoniae strain 9409; assay: Membrane permeabilization, PI uptake; type: cell-based, Klebsiella pneumoniae; conditions: 0-32 μM, PI 10 μg/mL, 37°C 30 min
# Dynamic light scattering = type: physicochemical; conditions: DLS, 500 μg/mL in PBS pH 7.4, 25°C, triplicate
# E. coli LPS = assay: LPS-induced endotoxemia model; type: in vivo, mouse (female CD-1); conditions: 10 mg/kg i.p. 1 h after LPS 10 mg/kg, blood 6 h after LPS, n = 5
# How it was run: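 Female CD-1 mice (8–10 weeks) challenged intravenously with E. coli LPS 10 mg/kg. Test compound 10 mg/kg given intraperitoneally 1 h later (n=5); LPS-only controls. Blood drawn 6 h after LPS. Serum IL-6, MCP-1, TNF-α and IL-1β measured by ELISA. Mean±SEM; one-way ANOVA, Dunnett.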
# [10] = tested on: K. pneumoniae persister cells; assay: Anti-persister activity; type: cell-based, Klebsiella pneumoniae; conditions: 8× MIC, 1 h 37°C; persisters from colistin 50× MIC 6 h
# How it was run: as §3
# [11] = In vivo toxicity, 5 day intraperitoneal dosing; parameters: species or system mouse (female CD-1); conditions: for serum urea: n = 4; for aspartate aminotransferase (AST): serum day 5, n = 4; for alanine aminotransferase (ALT): serum day 5, n = 4, mean
# How it was run: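 Test compound given intraperitoneally to mice over 5 days at 5 and 10 mg/kg; PBS control group. Serum ALT and AST measured in U/L.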
# [12] = tested on: K. pneumoniae (strain 9409); assay: Salt sensitivity assay; type: cell-based, Klebsiella pneumoniae
# How it was run: as §4
# LPS = assay: BODIPY-TR-cadaverine displacement assay; type: binding; conditions: 0-64 μmol/L, LPS 50 μg/mL, 50 mmol/L Tris pH 7.4, 30 min 37°C
# MRSA 33564 [13] = assay: Bacterial aggregation; type: cell-based, methicillin-resistant Staphylococcus aureus; conditions: 10 to 80 μmol/L, 4 h 37°C, PBS
# [14] = tested on: HEK293 (human embryonic kidney cells); assay: Cytotoxicity, CCK-8; type: cell-based; conditions: nearly all concentrations (2.5-80 μmol/L), 24 h
# bacterial DNA = assay: DNA interaction, gel electrophoresis; type: binding; conditions: Fig. S5
# K. pneumoniae R62 = assay: Acute K. pneumoniae pulmonary infection model; type: in vivo, mouse (female CD-1)
# K. pneumoniae biofilm [15] = assay: Eradication of preformed biofilm, crystal violet; type: cell-based, Klebsiella pneumoniae; conditions: TRPY 8 µmol/L, 24 h on 24 h biofilm
# How it was run: as §1
# MRSA (strain 33564) [16] = assay: Time-kill kinetics; type: cell-based, methicillin-resistant Staphylococcus aureus; conditions: 1×10^7 CFU/mL, RPMI 1640 + 10% FBS, 37°C
# How it was run: as §2
# MRSA (strain 33564) [17] = assay: Membrane depolarization, DiSC3; type: cell-based, methicillin-resistant Staphylococcus aureus; conditions: 30 min observation
# How it was run: (§5)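 Cells grown in Mueller-Hinton broth to OD600 0.5, pelleted (3500 r/min, 5 min, 4°C), washed twice in 5 mM HEPES pH 7.4 with 20 mM glucose. Adjusted to OD600 0.05 and loaded 30 min at room temperature with DiSC₃(5) (2 µmol/L final). KCl added (100 mmol/L final). After baseline reading (ex 622/em 670 nm), test compound added at 1, 2, 4 or 8 µmol/L; read continuously for 30 min.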
# [18] = tested on: K. pneumoniae (strain 9409); assay: Membrane depolarization, DiSC3; type: cell-based, Klebsiella pneumoniae; conditions: 30 min observation
# How it was run: as §5
# [19] = female, CD-1, mouse, plasma, iv, 5 mg/kg
# [20] = 150 mmol/L of each salt in RPMI-1640
# [21] = 5 mg/kg i.p. once daily for 5 days
# [22] = 10 mg/kg i.p. once daily for 5 days
# [23] = 5 and 10 mg/kg i.p. for 5 days vs PBS
# [24] = 2 mg/kg intranasal, 18 h post-treatment, n = 7
smiles,measurement,setting,value
CC[C@H](C)[C@H](NC(=O)[C@H](CCCCN)NC(=O)[C@H](Cc1c[nH]c2ccccc12)NC(=O)[C@H](Cc1c[nH]c2ccccc12)NC(=O)[C@H](CCCCN)NC(=O)[C@H](CCCCN)NC(=O)[C@H](CCCCN)NC(=O)[C@H](Cc1c[nH]c2ccccc12)NC(=O)[C@H](CCCCN)NC(=O)[C@H](CCCCN)NC(=O)[C@H](Cc1c[nH]c2ccccc12)NC(=O)[C@H](CCCCN)NC(=O)[C@H](CCCCN)NC(=O)[C@@H](NC(=O)[C@@H](NC(=O)[C@H](CCCCN)NC(=O)[C@@H](N)CCCNC(=N)N)[C@@H](C)CC)[C@@H](C)CC)C(=O)N[C@@H](Cc1c[nH]c2ccccc12)C(=O)N[C@@H](Cc1c[nH]c2ccccc12)C(=O)N[C@@H](CCCCN)C(=O)NCCOCCOCC(N)=O [TRPY] (H-RKIIKKWKKWKKKWWKIWWK[AEEA]-NH2; N-terminus and C-terminus assumed),concentration giving complete growth inhibition,MRSA,≥ 1 µmol/L
same,reduction of biofilm formation compared to control,MRSA biofilm [1],approximately 95%
same,reduction of preformed biofilm,MRSA biofilm [2],over 40%
same,bacterial aggregation,K. pneumoniae 9409,dose-dependent formation of visible precipitates
same,liver and kidney histopathology in infected mice,MRSA 33564 [3],maintained normal tissue architecture in the liver and kidneys
same,time to eliminate all viable cells,[4],≤ 60 min
same,persister cells after treatment,MRSA persister cells,complete eradication
same,level at 0.25 h,In vivo pharmacokinetics; [19],~15000 ng/mL
same,level at 2 h,In vivo pharmacokinetics; [19],< 1000 ng/mL
same,level at 8 h,In vivo pharmacokinetics; [19],~120 ng/mL
same,elimination profile,"In vivo pharmacokinetics; single i.v. 5 mg/kg, 8 h",biphasic elimination profile
same,cell viability,[5],over 80%
same,"effect of KCl, NaCl, and CaCl2 on antimicrobial activity",MRSA (strain 33564) [6]; [20],minimal interference with antimicrobial activity
same,MIC with FeCl3,"MRSA (strain 33564) [6]; RPMI-1640 + 150 mmol/L FeCl3, 37°C 18-24 h, strain 33564",approximately 2.0 μmol/L
same,MIC with MgCl2,"MRSA (strain 33564) [6]; RPMI-1640 + 150 mmol/L MgCl2, 37°C 18-24 h, strain 33564",approximately 2.0 μmol/L
same,reduction of biofilm formation compared to control,K. pneumoniae biofilm [7],approximately 95%
same,PI uptake (cytoplasmic membrane disruption),MRSA strain 33564,concentration-dependent increase in PI fluorescence
same,concentration giving complete growth inhibition,K. pneumoniae,≥ 1 µmol/L
same,cell viability,[8],over 80%
same,PI uptake (cytoplasmic membrane disruption),[9],concentration-dependent increase in PI fluorescence
same,nanoparticle average size,Dynamic light scattering,approximately 160 nm
same,reduction of serum IL-1β relative to LPS-only controls,E. coli LPS,52.3%
same,reduction of serum IL-6 relative to LPS-only controls,E. coli LPS,42.3%
same,reduction of serum MCP-1 relative to LPS-only controls,E. coli LPS,46.6%
same,reduction of serum TNF-α relative to LPS-only controls,E. coli LPS,39.5%
same,persister CFU/mL after treatment,[10],virtually undetectable levels
same,serum urea,[11]; [21],11.2 ± 1.5 µmol/L
same,aspartate aminotransferase (AST),[11]; [21],102.7±6.6 U/L
same,alanine aminotransferase (ALT),[11]; [21],22.8±2.6 U/L
same,serum urea,[11]; [22],12.1 ± 1.2 µmol/L
same,aspartate aminotransferase (AST),[11]; [22],105.2±4.7 U/L
same,alanine aminotransferase (ALT),[11]; [22],23.4±3.2 U/L
same,kidney histopathology (H&E),[11]; 5 and 10 mg/kg i.p. for 5 days,normal glomerular and tubular architecture
same,liver histopathology (H&E),[11]; 5 and 10 mg/kg i.p. for 5 days,"no signs of necrosis, inflammation, or fatty degeneration"
same,alkaline phosphatases (ALP) levels,[11]; [23],comparable across treatment groups
same,body weight,[11]; [23],no significant differences between the TRPY-treated and control groups
same,"effect of KCl, NaCl, and CaCl2 on antimicrobial activity",[12]; [20],minimal interference with antimicrobial activity
same,MIC with FeCl3,"[12]; RPMI-1640 + 150 mmol/L FeCl3, 37°C 18-24 h, strain 9409",approximately 2.0 μmol/L
same,MIC with MgCl2,"[12]; RPMI-1640 + 150 mmol/L MgCl2, 37°C 18-24 h, strain 9409",approximately 2.0 μmol/L
same,LPS binding (probe displacement),LPS,"strong, concentration-dependent binding to LPS"
same,bacterial aggregation,MRSA 33564 [13],dose-dependent formation of visible precipitates
same,cell viability,[14],over 80%
same,concentration inducing degradation or binding to bacterial DNA,bacterial DNA,≥ 4 µmol/L
same,lung histology (H&E),K. pneumoniae R62; 2 mg/kg intranasal,reduced inflammatory cell infiltration and preserved alveolar architecture
same,reduction of pulmonary bacterial burden vs control,"K. pneumoniae R62; 2 mg/kg intranasal 2 h post-infection, lungs 18 h post-treatment, n = 7",approximately 1 log
same,reduction in IL-1β vs control group,K. pneumoniae R62; [24],42.8%
same,reduction in IL-6 vs control group,K. pneumoniae R62; [24],39.2%
same,reduction in MCP-1 vs control group,K. pneumoniae R62; [24],58.4%
same,reduction in TNF-α vs control group,K. pneumoniae R62; [24],34.7%
same,reduction of preformed biofilm,K. pneumoniae biofilm [15],over 40%
same,time to eradicate all viable cells,MRSA (strain 33564) [16]; TRPY 2 μmol/L,≤ 60 min
"CNC(C)C1CCC(N)C(OC2C(N)CC(N)C(OC3OCC(C)(O)C(NC)C3O)C2O)O1 (stereo not drawn) [Gentamicin, gentamicin sulfate]",DiSC3(5) fluorescence (membrane potential),MRSA (strain 33564) [17],maintained baseline fluorescence
same,DiSC3(5) fluorescence (membrane potential),[18],maintained baseline fluorescence
same,time to eradicate all viable cells,MRSA (strain 33564) [16]; gentamicin 20 μmol/L,over 360 min
